Experimental data published in ChEMBL document CHEMBL1671701, “Discovery of potent small-molecule inhibitors of multidrug-resistant Plasmodium falciparum using a novel miniaturized high-throughput luciferase-based assay” (Antimicrob Agents Chemother, 2010).
pIC50: −log10 of the molar value. Where a name gives a salt, the structure may show the parent alone.

Tested on: Plasmodium falciparum
Assay: Antiplasmodial activity against Plasmodium falciparum 3D7 infected in RBCs by firefly luciferase reporter gene assay
Assay type: functional, organism-based
Settings: not given
Method in brief: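 Sorbitol-synchronised 3D7 expressing firefly luciferase from the HRPII promoter, at 1% late-ring parasitemia and 3% hematocrit in RPMI/albumax II medium. Sixteen 2-fold dilutions from 17 μM to 0.5 nM, 48 h at 37°C under 5% O2/5% CO2/N2. Bright-Glo luminescence is normalised to untreated infected and uninfected-RBC wells. IC50 by four-parameter logistic fit.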

For `CCNC(=O)N1CCN(CCCC(c2ccc(F)cc2)c2ccc(F)cc2)CC1` [AMPEROZIDE DIHYDROCHLORIDE], the pIC50 was 6.35.
Work on `CCNC(=O)N1CCN(CCCC(c2ccc(F)cc2)c2ccc(F)cc2)CC1` [AMPEROZIDE HYDROCHLORIDE] yielded a pIC50 of 7.46.

Same assay, conditions: Plasmodium falciparum, 3D7

First: O[Si](CCCN1CCCCC1)(c1ccc(F)cc1)C1CCCCC1 (stereo unspecified)
Second: Fc1ccc(C(CCCN2CCCCC2)c2ccc(F)cc2)cc1
The pIC50 of the first is 3.18 log units higher: 8.40 for the first, 5.22 for the second.

First: CCCN(CCC)[C@H]1CCc2c(F)ccc(O)c2C1
Second: CCCN(CC1CC1)c1cc(Cl)cc(Cl)c1O
The pIC50 of the first is 1.82 log units higher: 8.30 for the first, 6.48 for the second.

First: COc1ccc(CNC2CCN(Cc3ccccc3)CC2)cc1
Second: Clc1ccc(CNC2CCN(Cc3ccccc3)CC2)cc1
The pIC50 of the first is 0.71 log units lower: 5.89 for the first, 6.60 for the second. The second is the more potent here.

Going from `NC(=O)CCCCn1ccc(/N=C(\N)NCC(F)(F)F)n1` to `NC(N)=Nc1nc(CSCC/C(N)=N/S(N)(=O)=O)cs1` [FAMOTIDINE], the pIC50 falls from 4.74 to less than 4.64. The first is the more potent here.

`CN1CCN(CCCC(c2ccc(F)cc2)c2ccc(F)cc2)CC1` and `Fc1ccc(C(CCCN2CCCC2)c2ccc(F)cc2)cc1` are the same in pIC50: 4.92 for the first, 4.92 for the second.

Compared with `Fc1ccc(C(CCCN2CCOCC2)c2ccc(F)cc2)cc1`, `Fc1ccc(C(CCCN2CCNCC2)c2ccc(F)cc2)cc1` is 0.61 log units higher in pIC50: 4.74 for the first, 5.35 for the second. The second is the more potent here.

`Oc1ccccc1N1CCCC2CCCCC21` (stereo unspecified) and `Oc1c(Br)cccc1N1CCCCCCC1` are within 0.2 log units of each other in pIC50: 6.39 for the first, 6.37 for the second.

First: CN(CCc1ccccc1)c1cc(Br)cc(Br)c1O
Second: CN(Cc1ccccc1)c1cc(Br)cc(Br)c1O
The pIC50 of the first is 1.27 log units higher: 7.44 for the first, 6.17 for the second.

`CC1CCCN(c2cc(Cl)cc(Cl)c2O)C1` (stereo unspecified) and `CC1CCCN(c2cccc(Br)c2O)C1` (stereo unspecified) are within 0.2 log units of each other in pIC50: 6.96 for the first, 6.89 for the second.

Going from `Oc1c(Cl)cccc1N1CCCCCCC1` to `COc1ccc(O)c(N2CCCCC2)c1`, the pIC50 falls from 6.74 to 6.10 (0.64 log units).

Compared with `CCCCN(C)c1cc(Br)cc(Br)c1O`, `CCCN(CC1CC1)c1cc(Br)cc(Br)c1O` is 0.42 log units lower in pIC50: 6.57 for the first, 6.15 for the second.

Going from `CCCN(CC1CC1)c1cc(OC)cc(Br)c1O` to `CCN(CC)CCCC(C)Nc1c2ccc(Cl)cc2nc2ccc(OC)cc12` (stereo unspecified) [QUINACRINE DIHYDROCHLORIDE], the pIC50 rises from 6.54 to 9.00 (2.46 log units).

`CCCCN(Cc1ccccc1)c1ccccc1O` and `CCCN1CCC(NCC(c2ccccc2)c2ccccc2)CC1` are within 0.2 log units of each other in pIC50: 6.38 for the first, 6.31 for the second.

First: Oc1c(Cl)cccc1C1=NN=C(c2ccc(F)cc2)C1
Second: Oc1c(Cl)cccc1C1=NN=C(c2ccc(Cl)cc2)C1
The pIC50 of the first is 1.00 log units higher: 5.82 for the first, 4.82 for the second.

Compared with `Cc1cccc(C2=NN=C(c3ccc(Br)cc3)C2)c1O`, `CN1CCc2cccc3c2[C@H]1Cc1ccc(O)c(O)c1-3` [APOMORPHINE HYDROCHLORIDE] is 1.10 log units higher in pIC50: 5.33 for the first, 6.43 for the second.

`c1ccc(CCN2CCC(NC3CCCCC3)CC2)cc1` and `Clc1cccc(CNC2CCN(Cc3ccccc3)CC2)c1` are within 0.2 log units of each other in pIC50: 6.05 for the first, 5.96 for the second.

`CC(=O)N(C1=C(N2CCCCC2)C(=O)c2ccccc2C1=O)C1CCCCC1` and `CC(=O)N(C1=C(N2CCCCC2)C(=O)c2ccccc2C1=O)c1cccc(Cl)c1` are within 0.2 log units of each other in pIC50: 5.27 for the first, 5.37 for the second.

Compared with `O=C(Nc1ccccc1)N1CCN(CCCC(c2ccc(F)cc2)c2ccc(F)cc2)CC1`, `O=S(=O)(c1ccccc1)N1CCN(CCCC(c2ccc(F)cc2)c2ccc(F)cc2)CC1` is 0.38 log units higher in pIC50: 5.14 for the first, 5.52 for the second. The second is the more potent here.

`CCN(CC)CCCC(c1ccc(F)cc1)c1ccc(F)cc1` and `O=C1CCN(CCCC(c2ccc(F)cc2)c2ccc(F)cc2)CC1` are within 0.2 log units of each other in pIC50: 5.24 for the first, 5.27 for the second.

First: Cc1ccc(CS(=O)(=O)N2CCN(CCCC(c3ccc(F)cc3)c3ccc(F)cc3)CC2)cc1
Second: COc1ccc(CCN2CCC(Nc3nc4ccccc4n3Cc3ccc(F)cc3)CC2)cc1 [ASTEMIZOLE]
The pIC50 of the first is 0.50 log units lower: 6.10 for the first, 6.60 for the second. The second is the more potent here.

Compared with `C=CC[N+](C)(C)c1ccc(CCC(=O)CCc2ccc([N+](C)(C)CC=C)cc2)cc1`, `N=C(N)c1ccc(OCCCCCOc2ccc(C(=N)N)cc2)cc1` is 0.41 log units higher in pIC50: 6.97 for the first, 7.38 for the second. The second is the more potent here.

First: CCCN1CCC(NC(c2ccccc2)c2ccc(Cl)cc2)CC1 (stereo unspecified)
Second: Clc1ccc(C(OCCN2CCCCC2)c2ccccc2)cc1 (stereo unspecified) [CLOPERASTINE HYDROCLORIDE]
The pIC50 of the first is 0.65 log units higher: 5.96 for the first, 5.31 for the second. The first is the more potent here.

`N/C(=N\C(=O)c1nc(Cl)c(N)nc1N)NCc1ccc(Cl)c(Cl)c1` [3',4' DICHLOROBENZAMIL] and `N/C(=N\C(=O)c1nc(Cl)c(N)nc1N)NCc1ccccc1` [BENZAMIL HYDROCHLORIDE] are within 0.2 log units of each other in pIC50: 6.84 for the first, 6.66 for the second.

`CN(C)c1nc(N)c(C(=O)NC(=N)N)nc1Cl` [5-(N,N-DIMETHYL)AMILORIDE HYDROCHLORIDE] and `CCN(c1nc(N)c(C(=O)NC(=N)N)nc1Cl)C(C)C` [5-(N-ETHYL-N-ISOPROPYL)AMILORIDE] are within 0.2 log units of each other in pIC50: 5.96 for the first, 6.08 for the second.

Compared with `CC(C)CN(C)c1nc(N)c(C(=O)N=C(N)N)nc1Cl` [5-(N-METHYL-N-ISOBUTYL)AMILORIDE], `CNC(=C[N+](=O)[O-])NCCSCc1csc(CN(C)C)n1` [NIZATIDINE] is lower in pIC50: 6.26 for the first, less than 4.64 for the second.

Going from `N#CN/C(=N\CCNC(=O)c1ccc(N)cc1)NCCCOc1cccc(CN2CCCCC2)c1` [AMINOPOTENTIDINE] to `N#Cc1ccc2c(c1)N(CCCN1CCC(O)CC1)c1ccccc1S2` [PERICIAZINE], the pIC50 rises from 4.83 to 5.18 (0.35 log units). The second is the more potent here.

Compared with `CCCCCC[C@H]1C(=O)O[C@H](C)[C@H](NC(=O)c2cccc(NC=O)c2O)C(=O)O[C@@H](C)[C@@H]1OC(=O)CC(C)C` [ANTIMYCIN A], `CCC(=O)O[C@]1(C(=O)CCl)[C@@H](C)C[C@H]2[C@@H]3CCC4=CC(=O)C=C[C@]4(C)[C@@]3(F)[C@@H](O)C[C@@]21C` [CLOBETASOL PROPIONATE] is 0.44 log units higher in pIC50: 5.66 for the first, 6.10 for the second. The second is the more potent here.

Compared with `C[C@H]1[C@H](OC(=O)CCC(=O)O)O[C@@H]2O[C@@]3(C)CC[C@H]4[C@H](C)CC[C@@H]1[C@@]24OO3` [ARTESUNATE], `C[C@@H]1C[C@H]2[C@@H]3CCC4=CC(=O)C=C[C@]4(C)[C@@]3(Cl)[C@@H](O)C[C@]2(C)[C@@]1(OC(=O)c1ccco1)C(=O)CCl` [MOMETASONE FUROATE] is 2.66 log units lower in pIC50: 8.48 for the first, 5.82 for the second. The first is the more potent here.

`CCCCOc1ccc(CC(=O)NO)cc1` [BUFEXAMAC] and `CCN(CC)CCNc1ccc(CO)c2sc3ccccc3c(=O)c12` [HYCANTHONE] are within 0.2 log units of each other in pIC50: 5.56 for the first, 5.52 for the second.

`CN/C(=N\CCSCc1nc[nH]c1C)NC#N` [CIMETIDINE] and `C/N=C(/NC#N)NCCSCc1csc(NC(=N)N)n1` [TIOTIDINE] cannot be ordered by pIC50: less than 4.64 for the first, less than 4.64 for the second.

Going from `C=C[C@H]1CN2CC[C@H]1C[C@@H]2[C@@H](O)c1ccnc2ccccc12` [CINCHONINE] to `C=C[C@H]1CN2CC[C@H]1C[C@@H]2[C@@H](O)c1ccnc2ccc(OC)cc12` [QUINIDINE SULFATE], the pIC50 falls from 8.30 to 7.25 (1.05 log units). The first is the more potent here.

Going from `CC[C@H]1CN2CCc3cc(OC)c(OC)cc3[C@@H]2C[C@@H]1C[C@H]1NCCc2cc(OC)c(OC)cc21` [EMETINE DIHYDROCHLORIDE HYDRATE] to `C=C[C@H]1CN2CC[C@H]1C[C@H]2[C@H](O)c1ccnc2ccc(OC)cc12` [QUININE SULFATE], the pIC50 falls from 9.00 to 6.55 (2.45 log units).

Going from `NCCc1c[nH]cn1` [HISTAMINE] to `Cc1ccnc(NS(=O)(=O)c2ccc(N)cc2)n1` [SULFAMERAZINE], the pIC50 rises from 6.18 to 8.22 (2.04 log units). The second is the more potent here.

`O=c1ccc2ccccc2[nH]1` [OXYQUINOLINE HEMISULFATE] and `CCCc1nc2c(C)cc(-c3nc4ccccc4n3C)cc2n1Cc1ccc(-c2ccccc2C(=O)O)cc1` [TELMISARTAN] are within 0.2 log units of each other in pIC50: 5.94 for the first, 5.79 for the second.

`CNC(=C[N+](=O)[O-])NCCSCc1ccc(CN(C)C)o1` [RANITIDINE HYDROCHLORIDE] showed a pIC50 of less than 4.64.
